Test results published in ChEMBL document CHEMBL1124824, “Synthesis and biological activity of atrial natriuretic factor analogues: effect of modifications to the disulfide bridge” (J Med Chem, 1990).
pIC50: −log10 of the molar value. Starred links: 1 amine or outer side, 2 acyl side, 3 side chain; linkers in the order of their positions; H or OH if unused. Positions of bridges follow the written chain, without caps; N, C: chain ends. Non-standard residues stand in square brackets, D forms with d. Residues, ends and D or L forms follow the SMILES beside them. Pen = CC(C)(S)[C@H](N)C(=O)O; hCys = N[C@@H](CCS)C(=O)O; X2 = O=C(CCC[*:2])[*:1]; X1 = O=C(CC[*:2])[*:1]

Legend:
Oryctolagus cuniculus = organism: Oryctolagus cuniculus; experiment: Compound was tested for the inhibition of the stimulated contractions of the superfused rabbit thoracic aortic rings.; format: functional, Aorta
Method in brief: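 Rabbit thoracic aorta rings (4 mm) were held isometrically at 10-g resting tension, superfused and precontracted with phenylephrine. Test peptide was added to the superfusate above the tissue in successively higher doses after each recovery. Doses were based on peptide content. EC50 came from the dose-response curve, mean of three determinations ± SEM.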

Rattus norvegicus [1] = organism: Rattus norvegicus; experiment: Compound was tested for the Na+ excretion for treated over control animals; format: functional
Method in brief: (§1)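 Male Sprague-Dawley rats (300-325 g) under halothane/lidocaine had femoral artery, femoral vein and bladder cannulated. After at least 1 h of recovery in restraint, they received Ringer's (1.2 mL/h), with 10-min urine collections over a 30-min control period. Infusion of 0.5 μg/kg per min for 30 min and a 30-min Ringer's recovery followed. Na+, K+ and Cl- were measured with an electrolyte analyzer, reported as treated minus control μmol/sample. Volume ratio is treated/control over three consecutive 10-min samples, six animals.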

Rattus norvegicus [2] = organism: Rattus norvegicus; experiment: Compound was tested for antihypertensive activity in DOCA nephrectomized rats.; format: functional
Method in brief: (§2)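 Rats were anesthetized with halothane after skin infiltration with 2% lidocaine, and the femoral artery and vein were cannulated. After recovery, arterial pressure was recorded. A saline control period was followed by i.v. infusion in 30-min steps at 0.1, 0.2, 0.5 and 1.0 μg/kg per min (70 μL/kg per min). Hydralazine (100 μg/kg per min) was given for standardization. ED50 is in nmol/kg per min, from six animals.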

Rattus norvegicus [3] = organism: Rattus norvegicus; experiment: Compound was tested for the K+ excretion for treated over control animals; format: functional; method in brief: as §1
Rattus norvegicus [4] = organism: Rattus norvegicus; experiment: Compound was tested for the Cl- excretion for treated over control animals; format: functional; method in brief: as §1
[5] = target: T1, Atrial natriuretic peptide receptor 3 (Mus musculus, UniProt P70180); experiment: Binding affinity was determined based on the displacement of [125]r-ANF (99-126) from binding sites on mouse fibroblasts (NIH 3T3) cells (Atrionatriuretic peptide receptor C).
T1 sequence (P70180 whole entry): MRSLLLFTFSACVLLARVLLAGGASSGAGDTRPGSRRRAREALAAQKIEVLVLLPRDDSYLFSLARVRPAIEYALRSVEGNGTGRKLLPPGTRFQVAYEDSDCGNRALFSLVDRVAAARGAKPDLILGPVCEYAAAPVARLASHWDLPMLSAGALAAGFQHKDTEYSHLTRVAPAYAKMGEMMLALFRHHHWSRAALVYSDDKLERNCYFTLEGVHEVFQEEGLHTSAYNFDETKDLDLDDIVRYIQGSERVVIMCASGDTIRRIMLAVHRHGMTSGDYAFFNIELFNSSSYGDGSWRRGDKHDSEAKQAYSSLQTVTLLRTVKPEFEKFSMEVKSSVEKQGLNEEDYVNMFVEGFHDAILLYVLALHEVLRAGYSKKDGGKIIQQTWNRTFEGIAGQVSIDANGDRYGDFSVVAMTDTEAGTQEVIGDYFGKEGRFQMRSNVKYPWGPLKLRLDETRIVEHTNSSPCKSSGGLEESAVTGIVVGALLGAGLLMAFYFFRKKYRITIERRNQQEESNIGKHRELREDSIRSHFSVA

[6] = target: T2, Atrial natriuretic peptide receptor 2 (Bos taurus, UniProt P46197); experiment: Binding affinity was determined based on the displacement of [125]r-ANF (99-126) from binding sites on bovine adrenal zona glomerulosa cell membranes (Atrionatriuretic peptide receptor B)
T2 sequence (P46197 whole entry): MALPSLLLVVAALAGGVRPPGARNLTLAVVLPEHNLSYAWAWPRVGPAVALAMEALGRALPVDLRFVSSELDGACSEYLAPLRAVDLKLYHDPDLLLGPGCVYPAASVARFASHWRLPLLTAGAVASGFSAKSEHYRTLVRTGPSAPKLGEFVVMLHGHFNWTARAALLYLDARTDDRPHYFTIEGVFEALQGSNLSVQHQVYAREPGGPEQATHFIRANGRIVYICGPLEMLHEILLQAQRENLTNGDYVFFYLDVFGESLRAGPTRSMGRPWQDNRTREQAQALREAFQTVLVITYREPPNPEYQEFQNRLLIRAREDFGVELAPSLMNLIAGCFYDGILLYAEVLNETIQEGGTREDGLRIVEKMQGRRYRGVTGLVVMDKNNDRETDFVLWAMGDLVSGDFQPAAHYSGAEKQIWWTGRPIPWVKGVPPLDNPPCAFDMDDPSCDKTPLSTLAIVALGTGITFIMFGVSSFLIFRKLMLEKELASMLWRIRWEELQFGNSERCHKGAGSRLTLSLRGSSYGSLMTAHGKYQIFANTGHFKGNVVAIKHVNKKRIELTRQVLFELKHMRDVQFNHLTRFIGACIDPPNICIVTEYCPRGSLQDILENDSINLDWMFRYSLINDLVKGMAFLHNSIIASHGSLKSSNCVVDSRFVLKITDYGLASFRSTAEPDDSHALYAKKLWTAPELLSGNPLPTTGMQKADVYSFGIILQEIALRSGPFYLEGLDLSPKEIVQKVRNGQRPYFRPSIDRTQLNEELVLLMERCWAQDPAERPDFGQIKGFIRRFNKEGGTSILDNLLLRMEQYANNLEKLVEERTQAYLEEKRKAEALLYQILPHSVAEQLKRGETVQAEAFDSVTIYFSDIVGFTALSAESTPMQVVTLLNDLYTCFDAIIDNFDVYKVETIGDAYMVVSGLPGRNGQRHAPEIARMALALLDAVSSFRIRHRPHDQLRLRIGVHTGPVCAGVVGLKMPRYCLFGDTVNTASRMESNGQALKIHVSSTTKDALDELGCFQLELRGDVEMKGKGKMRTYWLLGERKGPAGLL

Rattus norvegicus [7] = experiment: Compound was tested for diuretic activity and the ratio of urine volume for treated over control animals was reported after infused at a dose of 0.5 ug/kg.; format: functional; method in brief: as §1
Rattus norvegicus [8] = organism: Rattus norvegicus; experiment: Compound was tested for antihypertensive activity in 5/6 nephrectomized rats.; format: functional; method in brief: as §2
Rattus norvegicus [9] = organism: Rattus norvegicus; experiment: Compound was tested for the Na+ excretion for treated over control animals.; format: functional; method in brief: as §1
Rattus norvegicus [10] = organism: Rattus norvegicus; experiment: Compound was tested for the K+ excretion for treated over control animals.; format: functional; method in brief: as §1

Compound	EC50 (Oryctolagus cuniculus) [M 50ul-1]	Electrolyte excretion (Rattus norvegicus [1]) [uM sample-1]	ED50 (Rattus norvegicus [2]) [nM/min/kg]	Electrolyte excretion (Rattus norvegicus [3]) [uM sample-1]	Electrolyte excretion (Rattus norvegicus [4]) [umol/sample]	pIC50 [5]	pIC50 [6]	Ratio (Rattus norvegicus [7])	ED50 (Rattus norvegicus [8]) [nM/min/kg]	Electrolyte excretion (Rattus norvegicus [9]) [uM sample-1]	Electrolyte excretion (Rattus norvegicus [10]) [uM sample-1]
CC[C@H](C)[C@@H]1NC(=O)[C@H](CCCN=C(N)N)NC(=O)[C@H](CC(=O)O)NC(=O)[C@H]([C@@H](C)CC)NC(=O)[C@H](CCCN=C(N)N)NC(=O)CNC(=O)CNC(=O)[C@H](Cc2ccccc2)NC(=O)[C@@H](N)CSSC[C@@H](C(=O)N[C@@H](CC(N)=O)C(=O)N[C@@H](CO)C(=O)N[C@@H](Cc2ccccc2)C(=O)N[C@@H](CCCN=C(N)N)C(=O)N[C@@H](Cc2ccc(O)cc2)C(=O)O)NC(=O)CNC(=O)[C@H](CC(C)C)NC(=O)CNC(=O)[C@H](CO)NC(=O)[C@H](CCC(N)=O)NC(=O)[C@H](C)NC(=O)CNC1=O (H-CFGGRIDRIGAQSGLGCNSFRY-OH; disulfide 1-17)	3.1e-10	15.9	0.1	12.9	28.5	9.30	8.44	–	–	–	–
CC[C@H](C)[C@@H]1NC(=O)[C@H](CCCN=C(N)N)NC(=O)[C@H](CC(=O)O)NC(=O)[C@H]([C@@H](C)CC)NC(=O)[C@H](CCCN=C(N)N)NC(=O)CNC(=O)CNC(=O)[C@H](Cc2ccccc2)NC(=O)[C@@H](NC(=O)[C@H](CO)NC(=O)[C@H](CO)NC(=O)[C@H](CCCN=C(N)N)NC(=O)[C@H](CC(C)C)NC(=O)[C@@H](N)CO)CSSC[C@@H](C(=O)N[C@@H](CC(N)=O)C(=O)N[C@@H](CO)C(=O)N[C@@H](Cc2ccccc2)C(=O)N[C@@H](CCCN=C(N)N)C(=O)N[C@@H](Cc2ccc(O)cc2)C(=O)O)NC(=O)CNC(=O)[C@H](CC(C)C)NC(=O)CNC(=O)[C@H](CO)NC(=O)[C@H](CCC(N)=O)NC(=O)[C@H](C)NC(=O)CNC1=O	–	57.4	0.1	16.2	72.4	–	–	3.1	0.14	–	–
CC[C@H](C)[C@@H]1NC(=O)[C@H](CCCN=C(N)N)NC(=O)[C@H](CC(=O)O)NC(=O)[C@H]([C@@H](C)CC)NC(=O)[C@H](CCCN=C(N)N)NC(=O)CNC(=O)CNC(=O)[C@H](Cc2ccccc2)NC(=O)[C@@H](NC(=O)[C@H](CO)NC(=O)[C@@H](N)CO)CSSC[C@@H](C(=O)N[C@@H](CC(N)=O)C(=O)N[C@@H](CO)C(=O)N[C@@H](Cc2ccccc2)C(=O)N[C@@H](CCCN=C(N)N)C(=O)N[C@@H](Cc2ccc(O)cc2)C(=O)O)NC(=O)CNC(=O)[C@H](CC(C)C)NC(=O)CNC(=O)[C@H](CO)NC(=O)[C@H](CCC(N)=O)NC(=O)[C@H](C)NC(=O)CNC1=O (H-SSCFGGRIDRIGAQSGLGCNSFRY-OH; disulfide 3-19)	–	79.6	0.16	23	–	–	–	2.7	0.13	–	–
CC[C@H](C)[C@@H]1NC(=O)[C@H](CCCN=C(N)N)NC(=O)[C@H](CC(=O)O)NC(=O)[C@H]([C@@H](C)CC)NC(=O)[C@H](CCCN=C(N)N)NC(=O)CNC(=O)CNC(=O)[C@H](Cc2ccccc2)NC(=O)CCCSC(C)(C)[C@@H](C(=O)N[C@@H](CC(N)=O)C(=O)N[C@@H](CO)C(=O)N[C@@H](Cc2ccccc2)C(=O)N[C@@H](CCCN=C(N)N)C(=O)N[C@@H](Cc2ccc(O)cc2)C(=O)O)NC(=O)CNC(=O)[C@H](CC(C)C)NC(=O)CNC(=O)[C@H](CO)NC(=O)[C@H](CCC(N)=O)NC(=O)[C@H](C)NC(=O)CNC1=O (FGGRIDRIGAQSGLG[Pen]NSFRY-OH; linker N-16 via X2)	–	17.9	0.14	24.8	39.6	–	–	3	0.11	–	–
CC[C@H](C)[C@@H]1NC(=O)[C@H](CCCN=C(N)N)NC(=O)[C@H](CC(=O)O)NC(=O)[C@H]([C@@H](C)CC)NC(=O)[C@H](CCCN=C(N)N)NC(=O)CNC(=O)CNC(=O)[C@H](Cc2ccccc2)NC(=O)CCSCC[C@@H](C(=O)N[C@@H](CC(N)=O)C(=O)N[C@@H](CO)C(=O)N[C@@H](Cc2ccccc2)C(=O)N[C@@H](CCCN=C(N)N)C(=O)N[C@@H](Cc2ccc(O)cc2)C(=O)O)NC(=O)CNC(=O)[C@H](CC(C)C)NC(=O)CNC(=O)[C@H](CO)NC(=O)[C@H](CCC(N)=O)NC(=O)[C@H](C)NC(=O)CNC1=O (FGGRIDRIGAQSGLG[hCys]NSFRY-OH; linker N-16 via X1)	–	7.2	0.83	3.5	15.9	–	–	1.7	1.2	–	–
CC[C@H](C)[C@@H]1NC(=O)[C@H](CCCN=C(N)N)NC(=O)[C@H](CC(=O)O)NC(=O)[C@H]([C@@H](C)CC)NC(=O)[C@H](CCCN=C(N)N)NC(=O)CNC(=O)CNC(=O)[C@H](Cc2ccccc2)NC(=O)CCC=CC[C@@H](C(=O)N[C@@H](CC(N)=O)C(=O)N[C@@H](CO)C(=O)N[C@@H](Cc2ccccc2)C(=O)N[C@@H](CCCN=C(N)N)C(=O)N[C@@H](Cc2ccc(O)cc2)C(=O)O)NC(=O)CNC(=O)[C@H](CC(C)C)NC(=O)CNC(=O)[C@H](CO)NC(=O)[C@H](CCC(N)=O)NC(=O)[C@H](C)NC(=O)CNC1=O	–	–	–	–	7.3	–	–	2.5	1.2	0.4	3.2
CC[C@H](C)[C@@H]1NC(=O)[C@H](CCCN=C(N)N)NC(=O)[C@H](CC(=O)O)NC(=O)[C@H]([C@@H](C)CC)NC(=O)[C@H](CCCN=C(N)N)NC(=O)CNC(=O)CNC(=O)[C@H](Cc2ccccc2)NC(=O)CCCSC[C@@H](C(=O)N[C@@H](CC(N)=O)C(=O)N[C@@H](CO)C(=O)N[C@@H](Cc2ccccc2)C(=O)N[C@@H](CCCN=C(N)N)C(=O)N[C@@H](Cc2ccc(O)cc2)C(=O)O)NC(=O)CNC(=O)[C@H](CC(C)C)NC(=O)CNC(=O)[C@H](CO)NC(=O)[C@H](CCC(N)=O)NC(=O)[C@H](C)NC(=O)CNC1=O (FGGRIDRIGAQSGLGCNSFRY-OH; linker N-16 via X2)	–	34	0.72	10.2	41.1	–	–	2.8	1.1	–	–
